# Data as given in ChEMBL document CHEMBL1156036, “A class of novel N-(3S-1,2,3,4-tetrahydroisoquinoline-3-carbonyl)-L-amino acid derivatives: their synthesis, anti-thrombotic activity evaluation, and 3D QSAR analysis” (Eur J Med Chem, 2009).
# Square brackets hold non-standard residues; d marks the D form. Peptide text beside a SMILES is read from it. Tic = O=C(O)[C@@H]1Cc2ccccc2CN1
# Legend:
# Type in all cases: functional
# [1] = Antiplatelet aggregatory activity in pig […] assessed as inhibition of ADP-induced platelet aggregation; details: Sus scrofa
# Summary of the method: (§1)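 Pig blood spun 1000g 10 min for platelet-rich plasma, then 1500g 10 min for platelet-poor plasma; platelets adjusted to 2×10^8/ml with autologous PPP. Test agent in NS (final 100 to 0.001 μM) added to 0.5 ml plasma, then inducer in NS: PAF 0.1 μM, ADP 10 μM, AA 350 μM or thrombin 0.1 U/ml (final). Optical aggregometry, 37 °C, 5 min, six tubes.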
# [2] = Antiplatelet aggregatory activity in pig […] assessed as inhibition of arachidonic acid-induced platelet aggregation; details: Sus scrofa; summary of the method: as §1
# [3] = Antiplatelet aggregatory activity in pig […] assessed as inhibition of platelet-activating factor-induced platelet aggregation; details: Sus scrofa; summary of the method: as §1
# [4] = Antiplatelet aggregatory activity in pig […] assessed as inhibition of thrombin-induced platelet aggregation; details: Sus scrofa; summary of the method: as §1
# [5] = test system: Rattus norvegicus; assay: Antithrombotic activity in Wistar rat assessed as reduction of wet thrombus weight at 15 umol/kg, iv after 15 mins
# Summary of the method: (§2)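 Male Wistar rats, 250-300 g, given agent dissolved in NS (kept on ice) intravenously; Aspirin 15 μmol/kg as reference, NS as vehicle. Pentobarbital sodium 80.0 mg/kg i.p. Arteriovenous shunt from right carotid artery to left jugular vein via polyethylene tube containing a thread; blood flowed 15 min; wet thrombus weighed, n = 12, mean ± SD.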
# [6] = test system: Rattus norvegicus; assay: Antithrombotic activity in Wistar rat assessed as reduction of wet thrombus weight at 15 umol/kg, po after 15 mins
# [7] = test system: Rattus norvegicus; assay: Antithrombotic activity in Wistar rat assessed as reduction of wet thrombus weight at 5 umol/kg, iv after 15 mins; summary of the method: as §2
# [8] = species: Rattus norvegicus; assay: Ratio of compound antithrombotic potency to aspirin antithrombotic potency in Wistar rat assessed as reduction of wet thrombus weight
# [9] = test system: Rattus norvegicus; assay: Antithrombotic activity in Wistar rat assessed as reduction of wet thrombus weight at 5 umol/kg, po after 15 mins
# Summary of the method: (§3)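 Oral dosing of male Wistar rats at 5, 1 or 0.2 μmol/kg in NS, or NS (0.6 ml) alone. Pentobarbital sodium 80.0 mg/kg ip; 30 min later vessels exposed. Weighed 6-cm thread in heparin-filled (50 IU/ml in NS) polyethylene tube linking carotid artery to jugular vein; 15 min flow; wet thrombus weight recorded, n = 12.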
# [10] = test system: Rattus norvegicus; assay: Antithrombotic activity in Wistar rat assessed as reduction of wet thrombus weight at 1 umol/kg, po after 15 mins; summary of the method: as §3
# [11] = test system: Rattus norvegicus; assay: Antithrombotic activity in Wistar rat assessed as reduction of wet thrombus weight at 0.2 umol/kg, po after 15 mins; summary of the method: as §3
structure (smiles),measurement,setting,value
O=C(O)[C@@H]1Cc2ccccc2CN1,IC50,[1],552 nM
same,IC50,[2],452 nM
same,IC50,[3],960 nM
same,IC50,[4],881 nM
same,Activity,[5],21.52 mg
same,Activity,[6],23.88 mg
N=C(N)NCCC[C@H](NC(=O)[C@@H]1Cc2ccccc2CN1)C(=O)O (H-[Tic]-Arg-OH),IC50,[1],124 nM
same,IC50,[2],361 nM
same,IC50,[3],1340 nM
same,IC50,[4],496 nM
same,Activity,[7],18.73 mg
same,Ratio,[8],>30
same,Activity,[9],19.01 mg
same,Activity,[10],24.38 mg
same,Activity,[11],29.11 mg
O=C(O)[C@H](Cc1c[nH]c2ccccc12)NC(=O)[C@@H]1Cc2ccccc2CN1 (H-[Tic]-Trp-OH),IC50,[1],120 nM
same,IC50,[2],374 nM
same,IC50,[3],668 nM
same,IC50,[4],234 nM
same,Activity,[7],21.3 mg
same,Ratio,[8],>30
O=C(O)[C@H](Cc1ccc(O)cc1)NC(=O)[C@@H]1Cc2ccccc2CN1 (H-[Tic]-Tyr-OH),IC50,[1],481 nM
same,IC50,[2],390 nM
same,IC50,[3],1150 nM
same,IC50,[4],970 nM
same,Activity,[7],19.31 mg
same,Ratio,[8],>30
CC(C)[C@H](NC(=O)[C@@H]1Cc2ccccc2CN1)C(=O)O (H-[Tic]-Val-OH),IC50,[1],382 nM
same,IC50,[2],388 nM
same,IC50,[3],943 nM
same,IC50,[4],199 nM
same,Activity,[7],19.2 mg
same,Ratio,[8],>30
CC(=O)Oc1ccccc1C(=O)O [ASPIRIN],Activity,[5],27.6 mg
